Tests used:
Bcap37 = assay: Cytotoxicity against human Bcap37 cells after 48 hrs by MTT assay; assay type: functional, cell-based; conditions: Bcap37, 48 h
In short: (§1)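 Log-phase tumor cells grown in RPMI 1640 with 10% FBS, diluted to 3 × 10⁴ cells/mL, and seeded in 96-well plates. Plates were held 24 h at 37 °C in 5% CO₂, then compounds were added at preset concentrations (6 wells each), with 5-fluorouracil as positive reference. After 48 h exposure, MTT in PBS (2.5 mg/mL) was added for 4 h. Formazan was dissolved in DMSO and read at 570 nm. IC50 is the concentration giving 50% survival; results are the mean of three experiments in triplicate.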

MGC-803 = assay: Cytotoxicity against human MGC803 cells after 48 hrs by MTT assay; assay type: functional, cell-based; conditions: MGC-803, 48 h; in short: as §1
SGC-7901 = assay: Cytotoxicity against human SGC7901 cells after 48 hrs by MTT assay; assay type: functional, cell-based; conditions: SGC-7901, 48 h; in short: as §1
[1] = target: Telomerase reverse transcriptase (Homo sapiens, UniProt O14746); assay: Inhibition of telomerase activity in human MGC803 cells after 24 hrs by TRAP-PCR-ELISA assay
Chain of Telomerase reverse transcriptase (O14746 whole entry): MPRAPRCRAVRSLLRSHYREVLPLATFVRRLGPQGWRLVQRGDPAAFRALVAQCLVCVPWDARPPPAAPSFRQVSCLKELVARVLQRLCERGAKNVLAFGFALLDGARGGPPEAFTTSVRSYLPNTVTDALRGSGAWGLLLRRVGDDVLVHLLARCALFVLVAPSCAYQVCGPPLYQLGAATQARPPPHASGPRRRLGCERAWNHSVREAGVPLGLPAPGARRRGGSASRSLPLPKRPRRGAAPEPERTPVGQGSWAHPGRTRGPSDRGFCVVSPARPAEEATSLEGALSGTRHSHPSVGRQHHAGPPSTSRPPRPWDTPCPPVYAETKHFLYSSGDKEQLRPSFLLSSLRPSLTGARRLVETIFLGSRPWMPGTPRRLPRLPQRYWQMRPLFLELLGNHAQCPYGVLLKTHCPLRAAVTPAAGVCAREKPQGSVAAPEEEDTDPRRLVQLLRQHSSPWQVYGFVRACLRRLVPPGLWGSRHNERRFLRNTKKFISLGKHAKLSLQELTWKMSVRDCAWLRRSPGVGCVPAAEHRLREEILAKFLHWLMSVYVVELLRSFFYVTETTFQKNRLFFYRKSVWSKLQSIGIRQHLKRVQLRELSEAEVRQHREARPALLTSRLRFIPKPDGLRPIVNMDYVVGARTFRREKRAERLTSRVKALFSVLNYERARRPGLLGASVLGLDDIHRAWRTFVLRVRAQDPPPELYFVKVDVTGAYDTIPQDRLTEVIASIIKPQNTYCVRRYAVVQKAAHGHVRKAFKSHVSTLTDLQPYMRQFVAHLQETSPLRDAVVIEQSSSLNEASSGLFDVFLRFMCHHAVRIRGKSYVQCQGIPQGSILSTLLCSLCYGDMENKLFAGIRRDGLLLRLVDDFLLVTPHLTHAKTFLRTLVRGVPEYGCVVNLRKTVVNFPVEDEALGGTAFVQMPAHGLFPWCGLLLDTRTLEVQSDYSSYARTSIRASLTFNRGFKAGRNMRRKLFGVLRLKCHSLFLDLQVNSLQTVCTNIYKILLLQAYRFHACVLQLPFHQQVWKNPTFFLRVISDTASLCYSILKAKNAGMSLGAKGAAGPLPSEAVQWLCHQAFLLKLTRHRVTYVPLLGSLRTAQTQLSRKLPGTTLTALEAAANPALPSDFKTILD

Row | Structure (SMILES) | IC50 (Bcap37) [µM] | IC50 (MGC-803) [µM] | IC50 (SGC-7901) [µM] | IC50 [1] [µM]
1 | CC1=NN(C(=O)CN2CCC(O)CC2)C(c2ccccc2O)C1 (stereo not given) | 18.7 | 4.12 | 5.71 | 9.11
2 | CC1=NN(C(=O)CN2CCCCC2C)C(c2ccccc2O)C1 (stereo not given) | 16.3 | 11.7 | 11.2 | 
3 | CCC1CCCCN1CC(=O)N1N=C(C)CC1c1ccccc1O (stereo not given) | 10.7 | 15.7 | 12.9 | 
4 | CC1=NN(C(=O)CN2CCC(C)CC2)C(c2ccccc2O)C1 (stereo not given) | 6.81 | 3.55 | 4.6 | 5.99
5 | CC1=NN(C(=O)CN2CCCCC2C(N)=O)C(c2ccccc2O)C1 (stereo not given) | 41.1 | 38.8 | 39.2 | 
6 | CC1=NN(C(=O)CN2CCC(C(F)(F)F)CC2)C(c2ccccc2O)C1 (stereo not given) | 8.55 | 2.64 | 3.22 | 8.81
7 | CC1=NN(C(=O)CN2CCCCC2[N+](=O)[O-])C(c2ccccc2O)C1 (stereo not given) | 32.3 | 28.3 | 30.7 | 42.1
8 | CCC1CCCCN1CC(=O)N1N=C(c2cc3ccccc3oc2=O)CC1c1ccccc1 (stereo not given) | 7.3 | 8.71 | 6 | 
9 | CC1CCN(CC(=O)N2N=C(c3cc4ccccc4oc3=O)CC2c2ccccc2)CC1 (stereo not given) | 6.57 | 3.01 | 4.7 | 2
10 | O=C(CN1CCC(Br)CC1)N1N=C(c2cc3ccccc3oc2=O)CC1c1ccccc1 (stereo not given) | 8.76 | 7.01 | 10.3 | 4.11
11 | O=c1[nH]cc(F)c(=O)[nH]1 [FLUOROURACIL] | 5.33 | 3.42 | 7.11 | 
12 | CC[n+]1c(-c2ccccc2)c2cc(N)ccc2c2ccc(N)cc21 [HOMIDIUM BROMIDE] |  |  |  | 2.47
